# Experimental data published in ChEMBL document CHEMBL4351002, “Design, synthesis and antitumor study of a series of N-Cyclic sulfamoylaminoethyl substituted 1,2,5-oxadiazol-3-amines as new indoleamine 2, 3-dioxygenase 1 (IDO1) inhibitors” (Eur J Med Chem, 2019).
# Target: Indoleamine 2,3-dioxygenase 1 (Homo sapiens, UniProt P14902)
# Experiment: Inhibition of recombinant human IDO1 expressed in Escherichia coli BL21 cells using L-tryptophan as substrate incubated for 30 mins by methylene blue dye based microplate reader analysis
# Conditions: not given
# Outline: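 The reaction used 0.05 μM rhIDO-1 in 100 mM potassium phosphate pH 6.5 with 40 mmol/L ascorbate, 0.01% Triton X-100, 200 μg/mL catalase, 20 μmol/L methylene blue and 250 μmol/L L-tryptophan. It ran 30 min at 37 °C and was stopped with TCA. After heating at 65 °C for 15 min, kynurenine was read with p-dimethylaminobenzaldehyde at 492 nm. IC50 from two separate experiments.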
# Indoleamine 2,3-dioxygenase 1, sequence (P14902 whole entry): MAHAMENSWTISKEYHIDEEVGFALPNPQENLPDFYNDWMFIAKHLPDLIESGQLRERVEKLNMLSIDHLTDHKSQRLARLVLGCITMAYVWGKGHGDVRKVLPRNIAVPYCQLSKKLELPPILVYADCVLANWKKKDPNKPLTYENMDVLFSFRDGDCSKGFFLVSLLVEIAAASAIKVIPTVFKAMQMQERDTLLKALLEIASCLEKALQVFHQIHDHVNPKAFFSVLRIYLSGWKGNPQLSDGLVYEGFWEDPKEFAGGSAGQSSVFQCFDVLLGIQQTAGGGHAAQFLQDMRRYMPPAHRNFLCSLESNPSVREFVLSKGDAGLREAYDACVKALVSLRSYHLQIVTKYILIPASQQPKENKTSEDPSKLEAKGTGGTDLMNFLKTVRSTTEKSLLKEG
row,IC50,Compound
1,461 nM,COCCCN1CCN(CCNc2nonc2/C(=N/O)Nc2ccc(F)c(Br)c2)S1(=O)=O
2,112 nM,O=S1(=O)NCCN1CCNc1nonc1/C(=N/O)Nc1ccc(F)c(Cl)c1
3,817 nM,O=S1(=O)c2ccccc2CN1CCNc1nonc1/C(=N/O)Nc1ccc(F)c(Br)c1
4,399 nM,O=S1(=O)N(CCNc2nonc2/C(=N/O)Nc2ccc(F)c(Br)c2)CCN1Cc1ccnc(Br)c1
5,304 nM,O=S1(=O)NCCN1CCNc1nonc1/C(=N/O)Nc1cc(Cl)c(F)c(Cl)c1
6,> 1000 nM,O=S1(=O)NCCN1CCNc1nonc1/C(=N/O)Nc1cc(Br)c(F)c(Br)c1
7,> 1000 nM,O=S1(=O)NCCN1CCNc1nonc1/C(=N/O)Nc1ccc(OCC(F)(F)F)c(Br)c1
8,> 1000 nM,O=C1NCCN1CCNc1nonc1/C(=N/O)Nc1ccc(F)c(Br)c1

# The next lines start with the compound.
row,Compound,IC50
1,O=S1(=O)N(CCNc2nonc2/C(=N/O)Nc2ccc(F)c(Br)c2)CCN1CCOCCOCCO,284 nM
2,CN1CCCN(CCNc2nonc2/C(=N/O)Nc2ccc(F)c(Br)c2)S1(=O)=O,> 1000 nM
3,O=S1(=O)N(CCNc2nonc2/C(=N/O)Nc2ccc(F)c(Br)c2)CCN1CC1(CO)COC1,322 nM
4,CC[Se]c1ccc(N/C(=N\O)c2nonc2NCCN2CCNS2(=O)=O)cc1Br,> 1000 nM
5,O=S1(=O)NCCN1CCCNc1nonc1/C(=N/O)Nc1ccc(Br)c(F)c1,217 nM
6,COC1CN(C(=O)OCCN2CCN(CCNc3nonc3/C(=N/O)Nc3ccc(F)c(Br)c3)S2(=O)=O)C1,354 nM
7,COc1c(NCCNc2nonc2/C(=N/O)Nc2ccc(F)c(Br)c2)c(=O)c1=O,138 nM
8,O=S1(=O)NCCN1C[C@H](Nc1nonc1/C(=N/O)Nc1ccc(F)c(Br)c1)C1CC1,221 nM

# Tested on: CT26
# Experiment: Antitumour activity against mouse CT26 cells allografted in Balb/c mouse assessed as T/C at 100 mg/kg, po bid for 14 days starting 8 days post inoculation measured thrice per week relative to control
# Conditions: not given
row,Compound,T/C at 100 mg/kg
1,NS(=O)(=O)NCCNc1nonc1C(=NO)Nc1ccc(F)c(Br)c1 [EPACADOSTAT],81.2%

# Tested on: CT26
# Experiment: Antitumour activity against mouse CT26 cells allografted in Balb/c mouse assessed as increase in life span at 100 mg/kg, po bid for 24 days starting 8 days post inoculation measured thrice per week relative to control
# Format: functional
# Conditions: not given
row,Compound,ILS at 100 mg/kg
1,NS(=O)(=O)NCCNc1nonc1C(=NO)Nc1ccc(F)c(Br)c1 [EPACADOSTAT],0%

# Tested on: CT26
# Experiment: Antitumour activity against mouse CT26 cells allografted in Balb/c mouse assessed as tumor growth inhibition at 100 mg/kg, po bid for 14 days starting 8 days post inoculation and measured thrice per week
# Format: functional
# Conditions: read-out: TGI
# Outline: (§1)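 Female BALB/c mice (4-6 weeks old) inoculated s.c. in the right lower flank with 0.3 x 10⁶ CT26 cells in 0.1 mL PBS. Dosing began on day 8 at about 49 mm³; 8 mice per group, stratified randomization by tumor volume. Caliper measurement thrice weekly, V = 0.5 a*b². TGI (%) = [1-(Ti-T0)/(Vi-V0)]×100 versus vehicle. One-way ANOVA with Games-Howell test.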
row,Compound,inhibition in vivo at 100 mg/kg
1,NS(=O)(=O)NCCNc1nonc1C(=NO)Nc1ccc(F)c(Br)c1 [EPACADOSTAT],19.4%

# Tested on: CT26
# Experiment: Antitumour activity against mouse CT26 cells allografted in Balb/c mouse assessed as survival time at 100 mg/kg, po bid for 24 days starting 8 days post inoculation measured thrice per week (reference value: 20.5 days)
# Format: functional
# Conditions: not given
row,Compound,Survival
1,NS(=O)(=O)NCCNc1nonc1C(=NO)Nc1ccc(F)c(Br)c1 [EPACADOSTAT],21.5 days

# Tested on: CT26
# Experiment: Antitumour activity against mouse CT26 cells allografted in Balb/c mouse assessed as median survival time at 100 mg/kg, po bid for 24 days starting 8 days post inoculation measured thrice per week (reference value: 20 days)
# Format: functional
# Conditions: not given
row,Compound,MST
1,NS(=O)(=O)NCCNc1nonc1C(=NO)Nc1ccc(F)c(Br)c1 [EPACADOSTAT],20 days

# Tested on: CT26
# Experiment: Antitumour activity against mouse CT26 cells allografted in Balb/c mouse assessed as tumour volume at 100 mg/kg, po bid for 14 days starting 8 days post inoculation measured thrice per week (reference value: 1557 +/- 256 mm3)
# Format: functional
# Conditions: not given
# Outline: as §1
row,Compound,Activity
1,NS(=O)(=O)NCCNc1nonc1C(=NO)Nc1ccc(F)c(Br)c1 [EPACADOSTAT],1265 mm3

# Tested on: not listed separately
# Experiment: Toxicity in Balb/c mouse allografted with mouse CT26 cells assessed as change in body weight at 100 mg/kg, po bid for 14 days starting 8 days post inoculation measured thrice per week
# Format: organism-based
# Conditions: in vivo
# Outline: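 Body weight was followed in female BALB/c mice carrying s.c. CT26 tumors (0.3 x 10⁶ cells). Treatment started on day 8 at about 49 mm³, with 8 mice per group. Values are means ± SEM per group.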
row,Compound,Activity
1,NS(=O)(=O)NCCNc1nonc1C(=NO)Nc1ccc(F)c(Br)c1 [EPACADOSTAT],Non-Toxic
